96 molecules from ChEMBL document CHEMBL4513216, “Probing the Open Global Health Chemical Diversity Library for Multistage-Active Starting Points for Next-Generation Antimalarials” (ACS Infect Dis, 2020) can be followed below.

The data set can be described thus: Toxicity liver stage against HepG2, at 10uM. Type of data set: cell-based. On the set-up: test concentration 10 uM, cell line HepG2-A16-CD81EGFP. As to conditions: human, HepG2-A16-CD81EGFP cells; read-out: INHIBITION
Put shortly:
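Uninfected HepG2-A16-CD81EGFP cells, 3 × 10^3 per well, 1536-well, plated on prespotted compound at 10 μM final, parasite-free screening media added to match infected plates; puromycin 10 μM positive, DMSO 0.5% negative; run in parallel with 48 h PbLuc assay at 37 °C, 5% CO2; viability by CellTiter-Glo luminescence, normalized to controls.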
Consider `NC(=O)CNC(=O)c1cc(Cn2cnc3ccccc32)[nH]n1`, for which the cytotoxicity at 10 µM was -4.2%. The result for `c1cc(-c2n[nH]c(CNc3nnc(C4CC4)o3)n2)ccn1` reads -2.59%; that for `Cc1nc(CN2CCCn3cnc(COCC4CC4)c3C2)cs1`, 7.04%. For `COc1ccccc1CC(=O)N1CCC(NCc2cccnc2)CC1`, the cytotoxicity at 10 µM was -5.7%.

For `CCn1nc(C)c(CCNC(=O)C2CCCN(C3CCCC3)C2)c1C` (stereo unspecified), the cytotoxicity at 10 µM was -9.34%. Then `CS(=O)(=O)N1CCOCC2(CCN(C(=O)c3ccco3)CC2)C1`, with 4.29%; and `Cn1ccc2cc(CC3COCCN(C(=O)c4ccccn4)C3)ccc21` (stereo unspecified), with 4.57%; and `CN(Cc1csc(-c2cccs2)n1)C(=O)CN1CCOC1=O`, with -0.811%. Take `COCc1nc(NC(C)Cc2cc(C)n[nH]2)c2cnn(C)c2n1` (stereo unspecified): the cytotoxicity at 10 µM was -10%.

For `CCS(=O)(=O)N1CCC2(CCN(Cc3nccs3)CC2)CC1`, the cytotoxicity at 10 µM is 7.13%. `CC[C@H]1N(CC2CCOCC2)CCC[C@]12CCC(=O)N2`: the cytotoxicity at 10 µM was 8.71%. Consider `Cc1cccc(CNCc2c(C(C)C)nn(C)c2N2CCOCC2)n1`, for which the cytotoxicity at 10 µM was -9.4%. In the case of `CCn1ncc2c1C(COC)CN(Cc1ccc(F)cc1)C2` (stereo unspecified), the cytotoxicity at 10 µM worked out at 12.4%. As to `Cc1ncccc1CNC(CCO)C1CCCCC1` (stereo unspecified), the cytotoxicity at 10 µM is -41.8%. For `Cc1nn2cccnc2c1C(=O)N1CCCC(n2ccnc2C)C1` (stereo unspecified), the cytotoxicity at 10 µM is -9.53%.

`Cn1cc(C(=O)NC2CCN(C(=O)NCC3CCSCC3)CC2)cn1`: the cytotoxicity at 10 µM is 4.02%.

Turning to `Cc1ccc(-c2nc(CNC3CCc4ncnn4C3)co2)c(C)c1` (stereo unspecified), the cytotoxicity at 10 µM was -9.5%. For the molecule `CC(C)CN1CC2(CCN(C(=O)c3cnccn3)CC2)CC1=O`, the cytotoxicity at 10 µM came out at 2.46%. For the molecule `CN(c1ccc(F)c(F)c1)S(=O)(=O)c1cc2c(c(C(=O)O)c1)OCCO2`, the cytotoxicity at 10 µM is -5.38%. Take `Cc1ccc(N2C[C@@H]3CN(Cc4ccsc4)CCO[C@@H]3C2)nn1`: the cytotoxicity at 10 µM came to 3.32%. For the molecule `CCc1ccc(CNCC2CCN(CCO)CC2)cc1`, the cytotoxicity at 10 µM was -6.73%. Turning to `Cc1ccc(CN2CCN(CC(=O)Nc3ccc4nsnc4c3)CC2)o1`, the cytotoxicity at 10 µM is -17.5%. As to `CCCOC1CCCN(C(=O)c2ccnnc2)C1` (stereo unspecified), the cytotoxicity at 10 µM was -20.6%. As for `Cn1cccc1C(=O)N1CCCC1c1ccc(CN2CCOCC2)cn1` (stereo unspecified), the cytotoxicity at 10 µM amounted to 1.43%. Turning to `CN(CCN1CCOCC1)C(=O)CCCc1ccccc1`, the cytotoxicity at 10 µM was -8.28%. As to `Cc1c(CCC(=O)N2CCOC(c3cnccn3)C2)cnn1C` (stereo unspecified), the cytotoxicity at 10 µM is -1.87%.

For the molecule `c1cc(CNCCc2cn3ccccc3n2)c2c(c1)OCCCO2`, the cytotoxicity at 10 µM was 15.2%.

As to `O=C1CO[C@H]2CN(C3CCOCC3)C[C@H]2N1Cc1ccccn1`, the cytotoxicity at 10 µM was 0.566%. On to `Cc1ccoc1C(=O)N1CCO[C@H]2[C@H](OCCN(C)C)CC[C@@H]21`, for which the cytotoxicity at 10 µM was -5.88%. For `CCNC(=O)N1CCC(=Cc2ccccc2)CC1`, the cytotoxicity at 10 µM is 3.87%. The result for `CCOc1cc(C(=O)N2CCN(C)CC2)cc2occc12` reads 7%; that for `Cc1csc(C(Cc2ccsc2)NC(=O)c2cc(=O)n(C)c(=O)n2C)n1` (stereo unspecified), -12.3%. In the case of `Cc1cc(N2CCC(Cc3ncccn3)C2)ncn1` (stereo unspecified), the cytotoxicity at 10 µM was 0.146%. Regarding `Cc1ccc(F)cc1S(=O)(=O)NCc1cccc(CS(C)(=O)=O)c1`, the cytotoxicity at 10 µM was -10.6%. With `Cc1nn(C)c(C)c1C1CCCN1Cc1nc2ccccc2o1` (stereo unspecified), the cytotoxicity at 10 µM is -20.6%. With `COCc1ccccc1CNc1nnc(C)c(C)c1C#N`, the cytotoxicity at 10 µM was -2.48%.

In the case of `C[S+]([O-])c1cccc(NC(=O)N(CCC#N)Cc2ccccn2)c1` (stereo unspecified), the cytotoxicity at 10 µM is 10.6%. As for `O=C(C1SCCc2sccc21)N1CCC(O)CC1` (stereo unspecified), the cytotoxicity at 10 µM was -7.38%. Consider `CC(C)OCCN1CCN(C(=O)c2cccc(-n3cccn3)n2)CC1`, for which the cytotoxicity at 10 µM is -3.88%. As to `CC1CCN(c2nc3cn(-c4ccc(F)cc4)c(=O)c-3c[nH]2)CC1`, the cytotoxicity at 10 µM came to 3.47%.

In the case of `Cc1nn(CCO)c(C)c1CNC1CCc2c(Cl)cccc21` (stereo unspecified), the cytotoxicity at 10 µM was -6.34%. Then `Cc1ccc(-c2cc(C)nc(C3CCCN3S(C)(=O)=O)n2)cc1` (stereo unspecified), with -8.27%; and `Cc1ccc(NC(=O)N2CCOC(C)C2)cc1Cl` (stereo unspecified), with -6.78%; and `CSCC(C)(O)CNS(=O)(=O)c1cccc(C)c1` (stereo unspecified), with -2.85%. With `O=C(CCc1cccs1)N1CCC(Nc2cccnn2)CC1`, the cytotoxicity at 10 µM was -10.5%. As to `Cc1cncnc1C1CCN(C(=O)C2(C)CCCCN2C)CC1` (stereo unspecified), the cytotoxicity at 10 µM was found to be 1.06%. `O=C(c1cccnc1)N1CCCC1c1nc(O)cc(-c2ccccn2)n1` (stereo unspecified): the cytotoxicity at 10 µM was -5.91%.

`CCc1nc(CCNc2ncccc2S(N)(=O)=O)sc1C`: the cytotoxicity at 10 µM was -3.23%. With `O=C(Nc1cccnc1)C1=NN(c2ccccc2)C(=O)CN1`, the cytotoxicity at 10 µM is -7.12%. The result for `O=C(N1CCCC1)N1CCO[C@H]2[C@@H](Oc3ccccn3)CC[C@@H]21` reads 8.95%; that for `CCN(CC1CN(CC2CCC2)CCO1)c1cccnn1` (stereo unspecified), 2.82%. Then `CCOCCNC(=O)c1cccc(Cn2nc(C)cc2C)c1`, with -7.69%. Turning to `CN(Cc1ccsc1)C(=O)CN1CCCC1Cn1cccn1` (stereo unspecified), the cytotoxicity at 10 µM was -3.78%. Take `CCc1nc(C2CCCN(C(=O)c3cccnc3O)C2)no1` (stereo unspecified): the cytotoxicity at 10 µM was -3.54%. As to `COc1ccc(C(O)CNC(=O)Cn2ccc(=O)n(C)c2=O)cc1` (stereo unspecified), the cytotoxicity at 10 µM was 6.45%. The result for `Cc1ccc(CC(=O)N2CCc3nnc(N(C)C)cc3C2)s1` reads -9.01%; that for `Cn1cc(CCC(=O)NS(=O)(=O)N2CCCc3ccccc32)cn1`, 14.6%; that for `CCn1cc2[nH]c(OC)c(CNC(=O)C3CCS(=O)(=O)CC3)cc-2c1=O`, 4.93%. The result for `CC(C)Oc1ccccc1OCCN1C(=O)CCNC1=O` reads -6.67%; that for `Cn1cc(C[C@H]2[C@H](O)CCN2Cc2ccncc2)cn1`, -78.5%. Then `Cc1cc(C(=O)NCC2(C(N)=O)CCOCC2)nn1C(C)(C)C`, with -16.6%. Consider `CCN(CCN1CCCCCC1)C(=O)c1cnc(-c2cccnc2)nc1`, for which the cytotoxicity at 10 µM worked out at 11.4%. For `Cc1ccoc1C(=O)N1CC[C@H]2[C@@H]1CCC(=O)N2c1cccnc1`, the cytotoxicity at 10 µM is -70.4%. As for `CCN(C(=O)CN1CCN(CC(C)O)CC1)C1=CCCCC1` (stereo unspecified), the cytotoxicity at 10 µM amounted to 8.67%. In the case of `CC(=O)C(C)CC(=O)N(Cc1cccc(C)c1)C(C)C` (stereo unspecified), the cytotoxicity at 10 µM is -3.73%. Turning to `CO[C@@H]1CCN(c2ncc(F)cn2)[C@H]1Cc1cnn(C)c1`, the cytotoxicity at 10 µM is -2.63%.

In the case of `O=C(Nc1ccc(N2CCCCC2)nc1)N1CCc2sccc2C1`, the cytotoxicity at 10 µM is -7.98%. As for `Cc1cccc(OCCN2CCN(Cc3noc(C)n3)CC2)c1`, the cytotoxicity at 10 µM is -8.78%. As for `O=C(CCS(=O)(=O)c1ccccc1)NCCCn1cccn1`, the cytotoxicity at 10 µM was found to be 12%. Then `CCN(CC)S(=O)(=O)c1csc(C(=O)N2CCC(C(N)=O)CC2)c1`, with -43.9%; and `CN(C)CCN1CCOCC2(C1)CN(Cc1nccs1)CCO2` (stereo unspecified), with 6%; and `CN1CCCCC1c1ncc2c(n1)CCN(Cc1ccc(Cl)c(F)c1)C2` (stereo unspecified), with -27.7%. Then `CCS(=O)(=O)CC(=O)NC(c1ccccc1)C1CCCCC1` (stereo unspecified), with -4.01%; and `Cc1noc(C2(C)CCN(C(=O)C(C)C)CC2)n1`, with -5.14%.

On to `CCS(=O)(=O)N1CCC2(CC1)CC[C@@]1(C(=O)N(C)C)CN(C)C[C@@H]21`, for which the cytotoxicity at 10 µM amounted to 10.4%. For `O=C1O[C@@H]2CN(c3cnccn3)C[C@@H]2N1CCCc1ccc(F)cc1`, the cytotoxicity at 10 µM is -3.94%. Turning to `CS(=O)(=O)N1CC2(CCN(C3COC3)C2)Cc2ccccc21` (stereo unspecified), the cytotoxicity at 10 µM is 11.9%.

On to `CN1C(=O)C[C@@H]2[C@@H]1CCN2S(=O)(=O)Cc1ccccc1`, for which the cytotoxicity at 10 µM was -5.76%. In the case of `COc1ccc(CNC(=O)N2CCCC(Nc3ccccc3)C2)cn1` (stereo unspecified), the cytotoxicity at 10 µM was -4.57%. The result for `COCC(=O)N1CCCC1c1nc(C)c2c(n1)N(CC(C)C)C(=O)CC2` (stereo unspecified) reads 1.6%. Consider `COCC(NC(=O)NCc1sc(C)nc1C)c1ccco1` (stereo unspecified), for which the cytotoxicity at 10 µM worked out at 6.75%.

For the molecule `CCNC(=O)C1CCCN1S(=O)(=O)c1sc(=O)[nH]c1C` (stereo unspecified), the cytotoxicity at 10 µM amounted to 1.34%. The result for `Cc1noc2nc(C3CCN(Cc4ccncc4)CC3)cc(C(F)F)c12` reads 6.54%.

As for `Cc1ncc(CN2CCC3(CC2)CC(=O)N(C)C3)cn1`, the cytotoxicity at 10 µM was 9.8%. The result for `N#Cc1cccnc1NCCNC(=O)N1CCCSCC1` reads -10.8%.

Turning to `C=C(C)Cn1nnc(C2(NC(=O)c3ccccc3)CCCC2)n1`, the cytotoxicity at 10 µM came out at 7.09%.

For the molecule `COc1c(C)cnc(CNC(=O)CCOCc2ccccc2)c1C`, the cytotoxicity at 10 µM is -4.31%. Turning to `CN1CCN2CCN(C(=O)c3cc4ncc(CCO)cn4n3)CC2C1` (stereo unspecified), the cytotoxicity at 10 µM was 6.99%. Regarding `CCOc1cccc(C(C)NCc2ccc(OC)c(OC)c2OC)c1` (stereo unspecified), the cytotoxicity at 10 µM was determined as 29.4%. For `CCc1[nH]ncc1C(=O)N1CCCN(Cc2cnn(C(C)C)c2)CC1`, the cytotoxicity at 10 µM was -12%. As to `COCCNC(=O)[C@@H]1CN(c2cc(OC)ncn2)C[C@H]2OCC[C@H]21`, the cytotoxicity at 10 µM is -3.06%. Then `CCn1nc(C)cc1NC(=O)CCn1nc(C)c(Br)c1C`, with 10.8%; and `CSc1ccc(-c2nc(CN3CCC(NC(C)=O)CC3)c(C)o2)cc1`, with -2.76%; and `COCC(=O)N1CCC[C@]2(C(=O)N(C)C)CN(c3ccccn3)C[C@@H]2C1`, with -10.1%. On to `O=C(Nc1cccnc1)[C@H]1CO[C@H]2CCNC[C@H]2C1`, for which the cytotoxicity at 10 µM was determined as 9.24%. For `Cc1cccc(CN2CCC3(CCCN(CC(=O)N(C)C)C3)C2)n1` (stereo unspecified), the cytotoxicity at 10 µM was -101%.
